Results on 39 sequences are retold here after the array DNA melting data of Ke et al. (doi:10.1101/2024.01.08.574731).

Series [1] in a line: melting temperature; fluorescence melt of hairpins on a sequencing array, two-state fit, raised by 9.35 °C to match UV melts. Particulars: sodium 0.088 M. The method, boiled down: (§1)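 Two-state fits, bootstrapped, provided melting temperature and folding enthalpy from Cy3 fluorescence normalised to pre-quench Cy3 and to control constructs. Library hairpins with annealed Cy3 and quencher oligos were imaged on a sequenced MiSeq flow cell in 50 mM Na-HEPES pH 8.0, 25 mM NaCl, at 2.5 °C intervals up to 60 °C. Four replicates were combined with inverse-variance weighting. A 9.35 °C upward shift was applied to fitted temperatures to match UV melts.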

A short description of series [2]: folding enthalpy; higher = less favourable; fluorescence melt of hairpins on a sequencing array, two-state fit. Conditions: sodium 0.088 M. The gist of the method: as §1

In the case of GCTGAGCGAAAGCTAGGC ((..(((....)))..)), the Tm in series [1] worked out at 52.7 °C. The folding enthalpy in series [2] is -20.3 kcal/mol.

On to GCCAGGCGAAAGCTGGGC (((..((....))..))), for which the Tm in series [1] is 62.9 °C. Besides, the folding enthalpy in series [2] was -27.1 kcal/mol.

GAGAATGGAAACATTTTC ((.((((....)))).)): the Tm in series [1] turned out to be 29.4 °C. For the same sequence, in series [2], the folding enthalpy is -14.8 kcal/mol.

In the case of GCTGAGCGAAAGCTAGC (((.(((....)))))), the Tm in series [1] is 53 °C. Besides, the folding enthalpy in series [2] was -26.3 kcal/mol.

GATCTTGCACAAGATC ((((((....)))))): the Tm in series [1] was determined as 50.8 °C. In series [2], the folding enthalpy is -33.4 kcal/mol.

On to GATCGTGCGTACGATC ((((((....)))))), for which, in series [1], the Tm was 55 °C. The folding enthalpy in series [2] was -39.5 kcal/mol.

For GGTTGGGGAAACCCGATC (.(.(((....))).).), the Tm in series [1] was found to be 34.4 °C. For the same sequence, the folding enthalpy in series [2] is -21.6 kcal/mol.

For GTGTCCGGAAACGGATAC ((.((((....)))).)), in series [1], the Tm came out at 53.3 °C. The folding enthalpy in series [2] was -38.6 kcal/mol.

Turning to GATCGTTGCAACGATC ((((((....)))))), the Tm in series [1] was found to be 59.2 °C. Besides, the folding enthalpy in series [2] is -59.5 kcal/mol.

Regarding GTCTTCACGAAAGTGGAC (((..(((....)))))), the Tm in series [1] stood at 31.9 °C. Besides, the folding enthalpy in series [2] was -14.2 kcal/mol.

As to GTGGCTCGAAAGAGCAC (((.(((....)))))), in series [1], the Tm was determined as 51.2 °C. Also, the folding enthalpy in series [2] was -11.8 kcal/mol.

On to GGCAGTCGAAAGACGCC (((.(((....)))))), for which the Tm in series [1] came to 65 °C. The folding enthalpy in series [2] is -26.6 kcal/mol.

As to GATCAACAGTTGATC ((((((...)))))), the Tm in series [1] was found to be 41.7 °C. In series [2], the folding enthalpy is -40.3 kcal/mol.

Regarding GGACAGGGAAACCCGTCC ((((.((....)).)))), the Tm in series [1] is 50.8 °C. In series [2], the folding enthalpy is -34.1 kcal/mol.

Consider GGAGCTGGAAACAGCTTC (.(((((....))))).), for which the Tm in series [1] came out at 53.1 °C. For the same sequence, in series [2], the folding enthalpy was -26.4 kcal/mol.

As for TGAGTGAAAACTCA (((((....))))), the Tm in series [1] turned out to be 42.4 °C. Besides, the folding enthalpy in series [2] is -18.3 kcal/mol.

For the sequence GCGTAGCGAAAGCGCCGC (((..((....))..))), the Tm in series [1] was determined as 59.7 °C. In addition, the folding enthalpy in series [2] was -15.9 kcal/mol.

As to GTGAGGGAAACCTCAC ((((((....)))))), the Tm in series [1] is 60.2 °C. For the same sequence, in series [2], the folding enthalpy was -31.7 kcal/mol.

GCAAACGAAAGTTAATGC ((((((....)))..))): in series [1], the Tm was 30.6 °C. In series [2], the folding enthalpy is -14.7 kcal/mol.

For GAAGGCGGAAACGCCCTC ((.((((....)))).)), in series [1], the Tm was determined as 35.1 °C. Also, the folding enthalpy in series [2] is -8.85 kcal/mol.

As to GTATGGGGAAACCTGTAC (((..((....))..))), in series [1], the Tm came to 32.2 °C. In addition, the folding enthalpy in series [2] was -17.1 kcal/mol.

Regarding GCGTGCGAAAGCATACGC ((((((....)))..))), the Tm in series [1] was determined as 63.9 °C. Besides, the folding enthalpy in series [2] was -28.9 kcal/mol.

Consider GAGATTGGAAACAGTCTC ((((.((....)).)))), for which the Tm in series [1] was found to be 40.8 °C. The folding enthalpy in series [2] is -27.4 kcal/mol.

GCGTTGCGAAAGCAGGGC ((..(((....)))..)): the Tm in series [1] came to 55.7 °C. Further, in series [2], the folding enthalpy is -23.5 kcal/mol.

On to GATCGTCGTTACGATC ((((((....)))))), for which the Tm in series [1] came to 55.6 °C. Further, the folding enthalpy in series [2] was -36 kcal/mol.

In the case of GCAGACGGAAACGTCCGC ((.((((....)))).)), the Tm in series [1] came to 52.6 °C. The folding enthalpy in series [2] is -24 kcal/mol.

Turning to GATGGAGGAAACTTCATC ((((.((....)).)))), in series [1], the Tm was 39.6 °C. In addition, the folding enthalpy in series [2] was -37.5 kcal/mol.

As for GTGGAACGAAAGTTACAC (((.(((....))).))), the Tm in series [1] is 57 °C. The folding enthalpy in series [2] was -40.4 kcal/mol.

Turning to GACCCCCGAAAGGGGTC (((.(((....)))))), in series [1], the Tm is 67.5 °C. Besides, the folding enthalpy in series [2] was -19.9 kcal/mol.

Take GTATGCGAAAGCACATAC ((((((....)))..))): in series [1], the Tm came to 31.8 °C. Further, in series [2], the folding enthalpy is -11.2 kcal/mol.

In the case of GGTTACGAAAGTAACC ((((((....)))))), the Tm in series [1] came out at 67.5 °C. Moreover, in series [2], the folding enthalpy was -34.7 kcal/mol.

In the case of GATCAAGAACTTGATC ((((((....)))))), the Tm in series [1] was 49.2 °C. In series [2], the folding enthalpy was -38.4 kcal/mol.

Consider GATCGCGCTGGCGATC ((((((....)))))), for which, in series [1], the Tm is 68.9 °C. The folding enthalpy in series [2] was -32.5 kcal/mol.

For the sequence GTTCTGGGAAACTAGAGC (.(((.(....).))).), in series [1], the Tm worked out at 24.9 °C. Also, the folding enthalpy in series [2] was -8.92 kcal/mol.

Consider GATCATGGGGATGATC ((((((....)))))), for which the Tm in series [1] is 46.5 °C. Moreover, the folding enthalpy in series [2] was -29.2 kcal/mol.

Turning to GAGCCCGAAAGGGCCCTC ((((((....)))..))), the Tm in series [1] came to 47.6 °C. The folding enthalpy in series [2] was -9.76 kcal/mol.

For the sequence GCATCCGAAAGGACTGC ((((((....))).))), the Tm in series [1] is 47.8 °C. The folding enthalpy in series [2] is -15 kcal/mol.

In the case of GCTTTGCGAAAGCCACGC ((.(.((....)).).)), the Tm in series [1] worked out at 37 °C. In series [2], the folding enthalpy was -10.4 kcal/mol.

GCTTCGCGAAAGCCAAGC ((((.((....)).)))): the Tm in series [1] turned out to be 50.3 °C. The folding enthalpy in series [2] is -18.2 kcal/mol.
